Results on two molecules are retold here after ChEMBL document CHEMBL3526048, “In vitro metabolism of rivoglitazone, a novel peroxisome proliferator-activated receptor γ agonist, in rat, monkey, and human liver microsomes and freshly isolated hepatocytes” (Drug Metab Dispos, 2011).

The target of series [1] is Cytochrome P450 2D6 (Homo sapiens, UniProt P10635). The series can be described thus: Activity of human CYP2D6 expressed in microsomes isolated from baculovirus infected insect cell assessed as enzyme-mediated compound formation treated with [14C]-rivoglitazone at 20 uM after 2 hrs by radio-HPLC/LC-MS/MS analysis in presence of NADPH-generating system. Type of series: ADME. Put shortly:
(§1)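 Baculovirus-insect-cell microsomes expressing the human CYP (1 mg/ml protein) were incubated with [14C]rivoglitazone (20 μM) in 50 mM potassium phosphate (pH 7.4) or 100 mM Tris-HCl (pH 7.5) with an NADPH-generating system (2 mM NADP+, 20 mM glucose 6-phosphate, 2 units/ml G6PDH, 10 mM MgCl2) for 2 h at 37°C. Insect-cell control supersomes served as the control. Reactions were stopped with acetonitrile, and the concentrated supernatants were analysed by radio-HPLC, LC-MS and LC-MS/MS.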

Series [2] is described as follows: Drug metabolism in cynomolgus monkey liver microsomes assessed as formation of 2-mercapto-3-(4-((6-methoxy-1-methyl-1H-benzo[d]imidazol-2-yl)methoxy)phenyl)propanamide at 20 uM after 2 hrs by radio-HPLC/LC-MS/MS analysis in presence of NADPH-generating system and NADPH-generating system/SAM. Format: ADME, Macaca fascicularis.
The target in series [3] is T1, UDP-glucuronosyltransferase 1A4 (Homo sapiens, UniProt P22310).
T1 sequence (P22310 whole entry): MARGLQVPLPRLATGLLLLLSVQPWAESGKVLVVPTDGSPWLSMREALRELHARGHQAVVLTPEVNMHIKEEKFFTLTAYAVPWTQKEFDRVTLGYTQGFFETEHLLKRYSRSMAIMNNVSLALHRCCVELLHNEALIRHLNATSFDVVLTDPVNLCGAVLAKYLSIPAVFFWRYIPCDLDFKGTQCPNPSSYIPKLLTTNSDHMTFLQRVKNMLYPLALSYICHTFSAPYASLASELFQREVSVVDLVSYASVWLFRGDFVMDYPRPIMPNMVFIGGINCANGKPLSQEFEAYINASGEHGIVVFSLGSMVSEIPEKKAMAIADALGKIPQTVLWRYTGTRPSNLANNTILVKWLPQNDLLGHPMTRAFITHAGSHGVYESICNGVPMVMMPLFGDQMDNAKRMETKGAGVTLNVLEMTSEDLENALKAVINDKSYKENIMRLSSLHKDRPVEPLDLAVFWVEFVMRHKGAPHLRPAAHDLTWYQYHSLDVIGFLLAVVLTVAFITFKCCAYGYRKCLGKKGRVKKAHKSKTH
The series can be described thus: Activity of human UGT1A4 expressed in microsomes isolated from baculovirus infected insect cell assessed as enzyme-mediated 2-mercapto-3-(4-((6-methoxy-1-methyl-1H-benzo[d]imidazol-2-yl)methoxy)phenyl)propanoic acid formation at 20 uM after 4 hrs by radio-HPLC/LC-MS/MS analysis in presence of UDPGA. Format: ADME.

Series [4] is described as follows: Drug metabolism in human hepatocytes assessed as formation of 5-hydroxy-5-(4-((6-methoxy-1-methyl-1H-benzo[d]imidazol-2-yl)methoxy)benzyl)thiazolidine-2,4-dione at 30 uM after 3 hrs by radio-HPLC/LC-MS/MS analysis in presence of NADPH-generating system and NADPH-generating system/SAM. Type of series: ADME, cell-based, Hepatocyte.
Series [5] has as its target T2, UDP-glucuronosyltransferase 2B7 (Homo sapiens, UniProt P16662).
T2 sequence (P16662 whole entry): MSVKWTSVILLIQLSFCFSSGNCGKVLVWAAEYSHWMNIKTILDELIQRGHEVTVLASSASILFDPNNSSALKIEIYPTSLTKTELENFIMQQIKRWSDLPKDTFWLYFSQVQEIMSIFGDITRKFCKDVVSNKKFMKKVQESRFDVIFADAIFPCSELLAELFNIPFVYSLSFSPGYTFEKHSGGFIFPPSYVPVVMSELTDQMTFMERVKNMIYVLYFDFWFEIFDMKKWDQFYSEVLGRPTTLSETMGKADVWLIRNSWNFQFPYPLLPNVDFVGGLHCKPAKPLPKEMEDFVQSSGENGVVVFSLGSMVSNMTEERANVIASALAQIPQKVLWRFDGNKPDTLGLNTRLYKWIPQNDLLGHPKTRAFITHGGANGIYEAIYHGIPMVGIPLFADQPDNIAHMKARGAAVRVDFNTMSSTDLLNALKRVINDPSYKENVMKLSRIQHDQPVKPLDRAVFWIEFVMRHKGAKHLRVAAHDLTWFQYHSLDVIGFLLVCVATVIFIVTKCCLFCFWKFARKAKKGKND
The series can be described thus: Activity of human UGT2B7 expressed in microsomes isolated from baculovirus infected insect cell assessed as enzyme-mediated 3-(4-((6-methoxy-1-methyl-1H-benzo[d]imidazol-2-yl)methoxy)phenyl)-2-(methylsulfinyl)propanamide formation at 20 uM after 4 hrs by radio-HPLC/LC-MS/MS analysis in presence of NADPH-generating system/SAM. Format: ADME.

Series [6] deals with Liver microsome. Description: Drug metabolism in Sprague-Dawley rat liver microsomes assessed as formation of 3-(4-((6-methoxy-1-methyl-1H-benzo[d]imidazol-2-yl)methoxy)phenyl)-2-(methylsulfinyl)propanamide at 20 uM after 2 hrs by radio-HPLC/LC-MS/MS analysis in presence of NADPH-generating system/SAM. Format: ADME. In general terms: Liver microsomes are a subcellular fraction often used to study metabolism.

In series [7] the test system is Liver microsome. Description: Drug metabolism in Sprague-Dawley rat liver microsomes assessed as formation of (2S,3S,4S,5R,6R)-6-((1-carboxy-2-(4-((6-methoxy-1-methyl-1H-benzo[d]imidazol-2-yl)methoxy)phenyl)ethylthio)carbonylamino)-3,4,5-trihydroxytetrahydro-2H-pyran-2-carboxylic acid at 20 uM after 4 hrs by radio-HPLC/LC-MS/MS analysis in presence of UDPGA and UDPGA/SAM. Format: ADME.

The target of series [8] is T2, UDP-glucuronosyltransferase 2B7. The series can be described thus: Activity of human UGT2B7 expressed in microsomes isolated from baculovirus infected insect cell assessed as enzyme-mediated 5-hydroxy-5-(4-((6-methoxy-1-methyl-1H-benzo[d]imidazol-2-yl)methoxy)benzyl)thiazolidine-2,4-dione formation at 20 uM after 4 hrs by radio-HPLC/LC-MS/MS analysis in presence of NADPH-generating system and NADPH-generating system/SAM in presence of UDPGA and UDPGA/SAM. Type of series: ADME.

Series [9] can be described thus: Drug metabolism in cynomolgus monkey liver microsomes assessed as formation of 2-((4-((2,4-dioxothiazolidin-5-yl)methyl)phenoxy)methyl)-1-methyl-1H-benzo[d]imidazol-6-yl hydrogen sulfate at 20 uM by radio-HPLC/LC-MS/MS analysis. Format: ADME, Macaca fascicularis.
Series [10] concerns the target T3, Cytochrome P450 3A4 (Homo sapiens, UniProt P08684). Description: Activity of human CYP3A4 expressed in microsomes isolated from baculovirus infected insect cell assessed as enzyme-mediated 2-mercapto-3-(4-((6-methoxy-1-methyl-1H-benzo[d]imidazol-2-yl)methoxy)phenyl)propanoic acid formation at 20 uM after 2 hrs by radio-HPLC/LC-MS/MS analysis in presence of NADPH-generating system. Format: ADME. Put shortly:
as §1

The target in series [11] is T3, Cytochrome P450 3A4. Description: Activity of human CYP3A4 expressed in microsomes isolated from baculovirus infected insect cell assessed as enzyme-mediated (2S,3S,4S,5R,6R)-3,4,5-trihydroxy-6-(5-(4-((6-methoxy-1-methyl-1H-benzo[d]imidazol-2-yl)methoxy)benzyl)-2,4-dioxothiazolidin-3-yl)tetrahydro-2H-pyran-2-carboxylic acid formation at 20 uM after 2 hrs by radio-HPLC/LC-MS/MS analysis in presence of UDPGA and UDPGA/SAM. Type of series: ADME.

T3 sequence (P08684 whole entry): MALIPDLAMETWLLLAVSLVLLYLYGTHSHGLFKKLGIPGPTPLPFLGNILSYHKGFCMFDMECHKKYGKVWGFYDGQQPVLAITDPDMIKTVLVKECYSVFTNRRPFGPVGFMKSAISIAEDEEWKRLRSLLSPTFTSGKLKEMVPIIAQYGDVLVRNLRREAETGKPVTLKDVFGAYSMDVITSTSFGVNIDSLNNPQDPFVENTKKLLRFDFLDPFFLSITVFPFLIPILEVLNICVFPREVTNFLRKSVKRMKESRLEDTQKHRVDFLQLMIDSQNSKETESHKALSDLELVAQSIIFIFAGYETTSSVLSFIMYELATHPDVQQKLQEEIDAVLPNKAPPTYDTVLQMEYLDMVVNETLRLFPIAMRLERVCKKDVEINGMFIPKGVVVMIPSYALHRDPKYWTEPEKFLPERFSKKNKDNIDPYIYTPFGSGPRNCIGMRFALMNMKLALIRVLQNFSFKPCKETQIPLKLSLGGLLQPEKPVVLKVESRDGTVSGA
Cytochrome P450 2D6, sequence (P10635 whole entry): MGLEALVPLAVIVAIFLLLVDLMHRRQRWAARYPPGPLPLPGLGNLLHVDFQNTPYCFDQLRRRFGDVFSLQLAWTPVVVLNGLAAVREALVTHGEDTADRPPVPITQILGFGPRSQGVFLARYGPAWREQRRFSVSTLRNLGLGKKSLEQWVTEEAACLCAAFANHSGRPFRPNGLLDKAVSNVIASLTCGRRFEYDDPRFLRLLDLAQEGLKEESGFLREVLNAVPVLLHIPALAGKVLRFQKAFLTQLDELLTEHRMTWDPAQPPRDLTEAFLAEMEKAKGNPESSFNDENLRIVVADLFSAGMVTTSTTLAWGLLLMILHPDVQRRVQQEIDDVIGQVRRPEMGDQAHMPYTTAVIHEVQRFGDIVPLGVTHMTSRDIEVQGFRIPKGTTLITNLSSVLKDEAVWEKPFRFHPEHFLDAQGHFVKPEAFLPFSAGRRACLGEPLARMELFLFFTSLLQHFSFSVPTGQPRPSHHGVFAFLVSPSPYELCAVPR

On to `COc1ccc2nc(COc3ccc(CC(S)C(=O)O)cc3)n(C)c2c1` (stereo unspecified), for which, in series [1], the Drug metabolism result is on record as “metabolite_detected”.

Turning to `COc1ccc2nc(COc3ccc(C[14CH]4SC(=O)NC4=O)cc3)n(C)c2c1.Cl` (racemic), the Drug metabolism result is listed as “metabolite_detected” in [2]; “metabolite_not_detected” in series [3]; “metabolite_detected” in series [4]; “metabolite_not_detected” in series [5]; “metabolite_detected” in series [6]; “metabolite_detected” in series [7]. In addition, the Drug metabolism entry is recorded as “metabolite_not_detected” in series [8], “metabolite_not_detected” in series [9], “metabolite_detected” in series [10] and “metabolite_not_detected” in series [11].
